Measurements: ChEMBL document CHEMBL4152308, “Synthesis and biological evaluation of novel 2-oxo-1,2-dihydroquinoline-4-carboxamide derivatives for the treatment of esophageal squamous cell carcinoma” (Eur J Med Chem, 2018)
Calls of active or inactive are those of the source. No cut-off for these calls is given here.

Tests used:
[1] = system: KYSE-410; experiment: Antiproliferative activity against human KYSE410 cells after 72 hrs by MTT assay; assay type: functional, cell-based; conditions: KYSE-410, 72 h
In short: (§1)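 Cells grown as monolayers at 37 °C, 5% CO2, mycoplasma-checked, in exponential phase. Cells seeded in 96-well plates, 24 h attachment, then compound added for 72 h. MTT 0.3 mg/mL for 3 h at 37 °C, DMSO solubilization, absorbance at 570 nm. Inhibition = (1 − A/C) × 100%. IC50 from log(concentration) vs % inhibition plot; triplicate wells, SD from ≥3 independent experiments.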

[2] = system: KYSE-70 cell line; experiment: Antiproliferative activity against human KYSE-70 cells after 72 hrs by MTT assay; assay type: functional, cell-based; conditions: KYSE-70, 72 h; in short: as §1
[3] = system: MIA PaCa-2; experiment: Antiproliferative activity against human MIAPaCa2 cells after 72 hrs by MTT assay; assay type: functional, cell-based; conditions: MIA PaCa-2, 72 h; in short: as §1
[4] = system: OVCAR-8; experiment: Antiproliferative activity against human OVCAR8 cells after 72 hrs by MTT assay; assay type: functional, cell-based; conditions: OVCAR-8, 72 h; in short: as §1
[5] = system: SK-OV-3; experiment: Antiproliferative activity against human SKOV3 cells after 72 hrs by MTT assay; assay type: functional, cell-based; conditions: SK-OV-3, 72 h; in short: as §1
[6] = system: KYSE-410; experiment: Cell cycle arrest in human KYSE410 cells assessed as accumulation at G1 phase at 1 uM after 24 to 48 hrs by propidium iodide staining based flow cytometry (reference value: 65.4%); assay type: functional
[7] = system: KYSE-410; experiment: Cell cycle arrest in human KYSE410 cells assessed as accumulation at S phase at 1 uM after 24 to 48 hrs by propidium iodide staining based flow cytometry (reference value: 22.3%); assay type: functional
[8] = system: KYSE-410; experiment: Cell cycle arrest in human KYSE410 cells assessed as accumulation at G2 phase at 1 uM after 24 to 48 hrs by propidium iodide staining based flow cytometry (reference value: 12.2%); assay type: functional
[9] = system: KYSE-410; experiment: Cell cycle arrest in human KYSE410 cells assessed as accumulation at G1 phase at 5 uM after 24 to 48 hrs by propidium iodide staining based flow cytometry (reference value: 65.4%); assay type: functional
[10] = system: KYSE-410; experiment: Cell cycle arrest in human KYSE410 cells assessed as accumulation at S phase at 5 uM after 24 to 48 hrs by propidium iodide staining based flow cytometry (reference value: 22.3%); assay type: functional
[11] = system: KYSE-410; experiment: Cell cycle arrest in human KYSE410 cells assessed as accumulation at G2 phase at 5 uM after 24 to 48 hrs by propidium iodide staining based flow cytometry (reference value: 12.2%); assay type: functional
[12] = system: KYSE-410; experiment: Induction of autophagy in human KYSE410 cells assessed as increase in LC3B level at 10 to 50 uM after 24 hrs by Western blot analysis; assay type: functional, cell-based
In short: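 Cells treated 24 h at indicated concentrations, with bafilomycin for induced-LC3B readouts. Lysis in RIPA with protease inhibitors, BCA protein assay, samples heated 5 min at 100 °C. Equal protein run on 15% SDS-PAGE, transferred to PVDF. Anti-LC3B primary overnight at 4 °C, GAPDH as loading control, anti-rabbit secondary, TBST washes.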

| Compound | IC50 [1] | IC50 [2] | further results |
| --- | --- | --- | --- |
| COc1ccc(NC(=O)c2cc(=O)[nH]c3cc(Br)ccc23)cc1 | > 20 µM | > 20 µM |  |
| O=C(Nc1ccc(Cl)cc1)c1cc(=O)[nH]c2cc(Br)ccc12 | > 20 µM | > 20 µM |  |
| Cc1ccc(-c2ccc3c(C(=O)Nc4cccc(F)c4)cc(=O)[nH]c3c2)cc1 | > 20 µM | > 20 µM |  |
| O=C(Nc1cc(F)cc(F)c1)c1cc(=O)[nH]c2cc(F)ccc12 | > 20 µM | > 20 µM |  |
| O=C(Nc1cccc(F)c1)c1cc(=O)[nH]c2cc(-c3ccc(F)nc3)ccc12 | > 20 µM | > 20 µM |  |
| O=C(Nc1ccc(F)cc1)c1cc(=O)[nH]c2cc(Br)ccc12 | > 20 µM | > 20 µM |  |
| COc1ccc2c(C(=O)Nc3cc(F)cc(F)c3)cc(=O)[nH]c2c1 | > 20 µM | > 20 µM |  |
| O=C(Nc1cccc(F)c1)c1cc(=O)[nH]c2cc(-c3ccncc3)ccc12 | > 20 µM | > 20 µM |  |
| O=C(Nc1cccc(F)c1)c1cc(=O)[nH]c2cc(-c3cccnc3F)ccc12 | 11.6 µM | > 20 µM |  |
| O=C(Nc1cccc(F)c1)c1cc(=O)[nH]c2cc(-c3ccsc3)ccc12 | 4.3 µM | 5.1 µM | IC50 [3]: 4.5 µM; IC50 [4]: 13.4 µM; IC50 [5]: 6.7 µM; Activity [6]: 63.6%; Activity [7]: 21.7%; Activity [8]: 14.7%; Activity [9]: 22.6%; Activity [10]: 22.4%; Activity [11]: 54.9% |
| O=C(Nc1ccc(C(F)(F)F)cc1)c1cc(=O)[nH]c2cc(Br)ccc12 | > 20 µM | > 20 µM |  |
| O=C(Nc1cccc(F)c1)c1cc(=O)[nH]c2cc(C3CC3)ccc12 | > 20 µM | > 20 µM |  |
| C=Cc1ccc2c(C(=O)Nc3cccc(F)c3)cc(=O)[nH]c2c1 | 13.6 µM | 9.7 µM |  |
| O=C(c1ccnc2cc(Br)ccc12)N1CCCCC1 | > 20 µM | > 20 µM |  |
| O=C(Nc1ccc(F)cc1F)c1cc(=O)[nH]c2cc(Br)ccc12 | > 20 µM | > 20 µM |  |
| CC(=O)c1ccc(-c2ccc3c(C(=O)Nc4cccc(F)c4)cc(=O)[nH]c3c2)cc1 | > 20 µM | > 20 µM |  |
| COc1ccc2c(C(=O)Nc3cc(F)cc(F)c3)cc(=O)[nH]c2n1 | > 20 µM | > 20 µM |  |
| O=C(Nc1ccc(F)cc1)c1ccnc2cc(Br)ccc12 | > 20 µM | > 20 µM |  |
| O=C(Nc1cccc(F)c1)c1cc(=O)[nH]c2cc(C3=CCOCC3)ccc12 | 12.1 µM | 10.5 µM | IC50 [3]: 8.8 µM; IC50 [4]: 21.8 µM; IC50 [5]: 13.3 µM |
| O=C(Nc1cccc(Cl)c1)c1cc(=O)[nH]c2cc(Br)ccc12 | > 20 µM | > 20 µM |  |
| O=C(Nc1cc(F)ccc1F)c1cc(=O)[nH]c2cc(Br)ccc12 | > 20 µM | > 20 µM |  |
| O=C(Nc1cccc(C(F)(F)F)c1)c1cc(=O)[nH]c2cc(Br)ccc12 | > 20 µM | > 20 µM |  |
| O=C(Nc1cccc(F)c1)c1cc(=O)[nH]c2cc(-c3ccc(F)c(CO)c3)ccc12 | > 20 µM | > 20 µM |  |
| O=C(Nc1cccc(F)c1)c1cc(=O)n(O)c2ccccc12 | > 20 µM | > 20 µM |  |
| O=C(Nc1cc(F)cc(F)c1)c1cc(=O)[nH]c2cc(O)ccc12 | > 20 µM | > 20 µM |  |
| COc1cccc2c(C(=O)Nc3cc(F)cc(F)c3)cc(=O)[nH]c12 | > 20 µM | > 20 µM |  |
| CCN(CC)CCCC(C)Nc1ccc(NC(=O)c2cc(=O)[nH]c3cc(F)ccc23)cc1F (centres undefined) | > 20 µM | > 20 µM | Activity [12]: Active |
| CC(C)(C)c1ccc(-c2ccc3c(C(=O)Nc4cccc(F)c4)cc(=O)[nH]c3c2)cc1 | > 20 µM | > 20 µM |  |
